How the values were obtained:
[1] = target: T1, Estrogen receptor (Homo sapiens) (UniProt P03372); assay: Activation of the estrogen receptors of MCF-7-2a cells at 10e-6 M.
T1 sequence (whole entry): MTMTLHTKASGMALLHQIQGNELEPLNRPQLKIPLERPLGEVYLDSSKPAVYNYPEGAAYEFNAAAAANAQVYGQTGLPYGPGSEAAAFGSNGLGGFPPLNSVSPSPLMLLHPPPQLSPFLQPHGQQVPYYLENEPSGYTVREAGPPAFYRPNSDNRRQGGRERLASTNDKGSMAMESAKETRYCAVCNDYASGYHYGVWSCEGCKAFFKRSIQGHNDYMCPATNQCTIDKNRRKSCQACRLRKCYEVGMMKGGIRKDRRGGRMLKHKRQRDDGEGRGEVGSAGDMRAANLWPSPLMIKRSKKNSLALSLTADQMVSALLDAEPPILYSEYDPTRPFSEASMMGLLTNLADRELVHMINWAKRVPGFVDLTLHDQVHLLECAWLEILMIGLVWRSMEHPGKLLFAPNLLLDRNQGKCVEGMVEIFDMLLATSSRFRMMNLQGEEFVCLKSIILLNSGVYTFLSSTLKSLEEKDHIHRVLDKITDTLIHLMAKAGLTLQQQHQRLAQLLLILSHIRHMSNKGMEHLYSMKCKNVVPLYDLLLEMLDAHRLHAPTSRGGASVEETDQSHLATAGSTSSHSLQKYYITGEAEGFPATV
Method in brief: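 MCF-7-2a cells stably carrying ERE(wtc)luc, kept one week in DMEM with L-glutamine, antibiotics and dextran/charcoal-treated BCS (50 mL/L). Seeded at about 2.2 × 10^5 cells/mL in six-well plates; compound added after 24 h and cells incubated 50 h. Lysed 20 min at room temperature, luciferase luminescence read for 10 s (RLU), normalized to Bradford protein. Line value taken at 1 μM.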

[2] = tested on: Estrogen receptor alpha (Bos taurus); assay: Relative binding affinity to Estrogen receptor alpha in calf uterine cytosol compared to [3H]E2.; settings: Uterus

Row | Structure (SMILES) | Relative activation [1] | relative binding affinity (RBA) [2]
1 | CCN1CCN(CC)[C@@H](c2ccc(OC)cc2F)[C@H]1c1ccc(OC)cc1F | 7% | 
2 | CCN1CCN(CC)[C@@H](c2ccc(O)cc2)[C@H]1c1ccc(O)cc1 | 8% | < 0.02
3 | Oc1ccc(Cl)c([C@H]2NCCN[C@H]2c2c(Cl)ccc(O)c2Cl)c1Cl | 12% | < 0.02
4 | CCN1CCN(CC)[C@@H](c2ccc(O)cc2F)[C@H]1c1ccc(O)cc1F | 4% | 0.03
5 | COc1ccc([C@H]2NCCN[C@H]2c2ccc(OC)cc2F)c(F)c1 | 4% | 
6 | Oc1ccc([C@H]2NCCN[C@H]2c2ccc(O)cc2F)c(F)c1 | 4% | < 0.02
7 | CCN1CCN(CC)[C@@H](c2ccc(OC)cc2)[C@H]1c1ccc(OC)cc1 | 4% | 
8 | CCN1CCN(CC)[C@@H](c2ccc(O)cc2Cl)[C@H]1c1ccc(O)cc1Cl | 37% | 0.17
9 | CCN1CCN(CC)[C@@H](c2ccc(OC)cc2Cl)[C@H]1c1ccc(OC)cc1Cl | 0% | 
10 | Oc1ccc([C@H]2NCCN[C@H]2c2ccc(O)cc2)cc1 | -1% | < 0.02
11 | Oc1cc(Cl)c([C@H]2NCCN[C@H]2c2c(Cl)cc(O)cc2Cl)c(Cl)c1 | 73% | 0.05
12 | Oc1ccc([C@H]2NCCN[C@H]2c2c(Cl)cc(O)cc2Cl)c(Cl)c1 | 20% | < 0.02
13 | COc1ccc(Cl)c([C@H]2NCCN[C@H]2c2c(Cl)ccc(OC)c2Cl)c1Cl | 8% | 
14 | COc1ccc([C@H]2NCCN[C@H]2c2ccc(OC)cc2Cl)c(Cl)c1 | 1% | 
15 | CCN1CCN[C@H](c2ccc(O)cc2F)[C@@H]1c1ccc(O)cc1F | 34% | 0.06
16 | CCN1CCN[C@H](c2ccc(OC)cc2Cl)[C@@H]1c1ccc(OC)cc1Cl | 4% | 
17 | COc1cc(Cl)c([C@H]2NCCN[C@H]2c2c(Cl)cc(OC)cc2Cl)c(Cl)c1 | 5% | 
18 | CCN1CCN[C@H](c2ccc(O)cc2Cl)[C@@H]1c1ccc(O)cc1Cl | 74% | 0.42
19 | Oc1ccc([C@H]2NCCN[C@H]2c2ccc(O)cc2Cl)c(Cl)c1 | 7% | < 0.02
20 | COc1ccc([C@H]2NCCN[C@H]2c2ccc(OC)cc2)cc1 | 5% | 
21 | COc1ccc([C@H]2NCCN[C@H]2c2c(Cl)cc(OC)cc2Cl)c(Cl)c1 | 3% | 
22 | CCN1CCN[C@H](c2ccc(OC)cc2F)[C@@H]1c1ccc(OC)cc1F | 3% | 
